Test results reported in ChEMBL document CHEMBL4138115, “An evaluation of Minor Groove Binders as anti-fungal and anti-mycobacterial therapeutics” (Eur J Med Chem, 2017).
≈ marks a conversion by molar mass, not a printed value. Calls of active or inactive are those of the source. The calls are words filed in the database; no cut-off is given here.

Columns and labels:
Cryptococcus neoformans = assay: Antifungal activity against Cryptococcus neoformans ATCC 208821 after 24 hrs by resazurin dye-based two-fold serial dilution assay; format: functional
[1] = Cytotoxicity against HEK293 cells reduction in cell viability after 20 hrs by resazurin dye based fluorescence assay; settings: human
Method in brief: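 HEK-293 cells at 4000 per well in DMEM with 10% FBS, exposed to two-fold dilutions from 32 to 0.25 (final) for 20 h at 37 °C, 5% CO₂. Resazurin added (100 final) for 3 h more; fluorescence ex 560/em 590 nm. CC50 is the concentration giving 50% cytotoxicity. Duplicates.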

[2] = test system: Mycobacterium tuberculosis; assay: Antimycobacterial activity against GFP labelled Mycobacterium tuberculosis H37Rv up to 14 days by fluorescence assay; format: functional
Method in brief: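 GFP-labelled Mtb H37Rv at 1 × 10^5 CFU/well in 7H9 broth with 10% OADC and 25 kanamycin. Two-fold compound dilutions were tested. Incubated at 37 °C without shaking.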

[3] = Lipophilicity of the compound assessed as retention time by HPLC method; format: physicochemical
Method in brief: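 Reverse-phase C18 HPLC with water and acetonitrile, each containing 0.1% TFA. Gradient runs from 100% water to 100% acetonitrile over 1 h; lipophilicity reported as retention time in minutes.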

Salmon testes DNA = assay: Binding affinity to wild type salmon sperm DNA assessed as change in melting temperature at 10 uM; format: nucleic-acid assay; settings: Salmonidae
Trypanosoma congolense = assay: Antiparasitic activity against Trypanosoma congolense IL3000 after 69 hrs by Alamar blue assay; format: functional, organism-based; settings: IL3000, 69 h
Method in brief: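 Bloodstream-form IL3000 counted electronically and seeded at 1.25 × 10⁵ trypanosomes/ml into threefold serial compound dilutions. Kept 69 h at 34 °C, 5% CO₂, then resazurin (12.5 mg per 100 mL PBS) added for 3 h. Fluorescence ex 536/em 588 nm gives EC50. Three separate assay runs.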

Candida albicans = assay: Antifungal activity against Candida albicans ATCC 90028 after 24 hrs by resazurin dye-based two-fold serial dilution assay; format: functional; settings: ATCC 90028, 24 h
Staphylococcus aureus = assay: Antibacterial activity against methicillin-resistant Staphylococcus aureus ATCC 43300 after 18 hrs by two-fold serial dilution assay; format: functional; settings: ATCC 43300, 18 h
Method in brief: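 MRSA ATCC 43300 grown overnight in cation-adjusted Mueller Hinton broth at 37 °C, diluted 40-fold, grown 1.5–3 h to mid-log. Inoculated at 5 × 10⁵ CFU/mL into two-fold compound dilutions (final 32–0.25 range). Incubated 18 h at 37 °C without shaking; OD600 read. Inhibition normalised to media-only and untreated-bacteria controls. MIC taken as lowest concentration giving ≥80% inhibition; duplicates (n = 2).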

[4] = test system: Trypanosoma brucei brucei; assay: Antiparasitic activity against Trypanosoma brucei brucei Lister 427 after 48 hrs by Alamar blue assay; format: functional, organism-based; settings: Lister 427, 48 h
Method in brief: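 Bloodstream-form Lister 427 in HMI-9 with 10% heat-inactivated FBS, counted by haemocytometer and seeded at 2 × 10⁴ cells/mL over serial compound dilutions. After 48 h at 37 °C, 5% CO₂, resazurin (0.49 mM solution in PBS) added for a further 24 h. Fluorescence ex 544/em 590 nm; EC50 from curve fit. Duplicates, at least three independent occasions.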

[5] = Selectivity index, ratio of CC50 for cytotoxicity against HEK293 cells to MIC50 for antimycobacterial activity against GFP labelled Mycobacterium tuberculosis H37Rv; format: toxicity, cell-based; settings: human, read-out: Selectivity Index

| Compound | MIC70 (Cryptococcus neoformans) [µg/mL] | CC50 at 20 h [1] [µg/mL] | MIC99 [2] | Retention_time [3] [min] | ΔTm (Salmon testes DNA) [°C] | EC50 (Trypanosoma congolense) [µM] | MIC80 (Candida albicans) [µg/mL] | MIC80 (Staphylococcus aureus) [µg/mL] | EC50 [4] [µM] | MIC99 ([2]; 336 h) [µg/mL] | selectivity ratio [5] |
| --- | --- | --- | --- | --- | --- | --- | --- | --- | --- | --- | --- |
| CC(=O)Nc1cc(C(=O)Nc2cc(C(=O)Nc3nc(C(=O)NCCCN(C)C)c(CCC(C)C)s3)n(C)c2)n(C)c1 | 16 (≈ 27.4 µM) | > 32 | inactive | 27.1 | 4 | 9.1 | > 32 | 16 (≈ 27.4 µM) | 28 |  |  |
| CN(C)CCCNC(=O)c1cc(NC(=O)c2cc(NC(=O)c3cc(NC(=N)c4cnc5ccccc5c4)cn3C)cn2C)cn1C | 8 (≈ 12.8 µM) | > 32 |  | 19.7 | > 17 | 0.6 | > 32 | > 32 | 5.7 | 25 (≈ 40.1 µM) |  |
| COc1cccc(C(=N)Nc2cc(C(=O)Nc3cc(C(=O)Nc4cc(C(=O)NCCCN(C)C)n(C)c4)n(C)c3)n(C)c2)c1 | >32 |  | inactive | 17.5 | 11 | 1.4 | > 32 | > 32 | 44 |  |  |
| COc1cccc(C(=N)Nc2cc(C(=O)Nc3cc(C(=O)Nc4nc(C(=O)NCCCN(C)C)c(CCC(C)C)s4)n(C)c3)n(C)c2)c1 | 2 (≈ 2.96 µM) | > 32 |  | 26.8 | 7 | 5.8 | > 32 | 1 (≈ 1.48 µM) | 17 | 25 (≈ 37 µM) |  |
| CC(C)CCn1cc(NC(=O)c2cc(NC(=O)c3cc(NC(=N)c4ccccc4)cn3C)cn2C)cc1C(=O)NCCCN(C)C | >32 |  | inactive | 22.6 | 8 | 1.2 | > 32 | > 32 | 33 |  |  |
| CC(C)CCc1sc(NC(=O)c2cc(NC(=O)c3cc(NC(=N)c4cccc(F)c4)cn3C)cn2C)nc1C(=O)NCCCN(C)C | 8 (≈ 12.1 µM) | 18 (≈ 27.1 µM) |  | 26.2 | 4 | 5.5 | > 32 | 8 (≈ 12.1 µM) | 18 | 3.1 (≈ 4.67 µM) | 25 |
| CN(C)CCCNC(=O)c1cc(NC(=O)c2cc(NC(=O)c3cc(NC(=N)c4ccccc4)cn3C)cn2C)cn1C | >32 |  | inactive | 17.8 | 11 | 2.2 | > 32 | > 32 | > 100 |  |  |
| CC(C)CCc1sc(NC(=O)c2cc(NC(=O)c3cc(NC(=N)c4cccc(Cl)c4)cn3C)cn2C)nc1C(=O)NCCCN(C)C | 2 (≈ 2.94 µM) | 9.2 (≈ 13.5 µM) |  | 26.9 | 5 | 5.6 | > 32 | 2 (≈ 2.94 µM) | 13 | 13 (≈ 19.1 µM) |  |
| CC(C)CCn1cc(NC(=O)c2cc(NC(=O)c3cc(NC(=N)N)cn3C)cn2C)cc1C(=O)NCCCN(C)C | 32 (≈ 56.5 µM) | > 32 | inactive | 20.1 | 4 | 5.2 | > 32 | > 32 | 49 |  |  |
| CC(C)CCc1sc(NC(=O)c2cc(NC(=O)c3cc(NC(=N)c4cnc5ccccc5c4)cn3C)cn2C)nc1C(=O)NCCCN(C)C | 0.25 (≈ 0.359 µM) | 1.2 (≈ 1.72 µM) | inactive | 27.3 | 2 | 1.9 | > 32 | 1 (≈ 1.43 µM) | 3.3 |  |  |
| CC(C)CCc1sc(NC(=O)c2cc(NC(=O)c3cc(NC(=N)c4ccc(F)cc4)cn3C)cn2C)nc1C(=O)NCCCN(C)C | 4 (≈ 6.03 µM) | 18 (≈ 27.1 µM) |  | 26.2 | 9 | 10 | > 32 | 8 (≈ 12.1 µM) | 18 | 3.1 (≈ 4.67 µM) | 25 |
| CC(C)CCc1sc(NC(=O)c2cc(NC(=O)c3cc(NC(=N)c4ccc(Cl)cc4)cn3C)cn2C)nc1C(=O)NCCCN(C)C | 4 (≈ 5.88 µM) | 10 (≈ 14.7 µM) |  | 26.8 | 4 | 4.3 | > 32 | 8 (≈ 11.8 µM) | 13 | 13 (≈ 19.1 µM) |  |
| CC(C)CCn1cc(NC(=O)c2cc(NC(=O)c3cc(NC(=N)c4cnc5ccccc5c4)cn3C)cn2C)cc1C(=O)NCCCN(C)C | 8 (≈ 11.8 µM) | 12 (≈ 17.7 µM) |  | 24.8 | 17 | 0.82 | > 32 | 32 (≈ 47.1 µM) | 2.7 | 25 (≈ 36.8 µM) |  |
| CN(C)CCCNC(=O)c1cc(NC(=O)c2cc(NC(=O)c3cc(NC(=N)N)cn3C)cn2C)cn1C | >32 |  | inactive | 14.2 | 5 | 6.2 | > 32 | > 32 | > 100 |  |  |
| COc1cccc(C(=N)Nc2cc(C(=O)Nc3cc(C(=O)Nc4cc(C(=O)NCCCN(C)C)n(CCC(C)C)c4)n(C)c3)n(C)c2)c1 | >32 | > 32 | inactive | 23.8 | 5 | 1.4 | > 32 | > 32 | 24 |  |  |
| CC(=O)Nc1cc(C(=O)Nc2cc(C(=O)Nc3cc(C(=O)NCCCN(C)C)n(C)c3)n(C)c2)n(C)c1 | >32 |  | inactive | 18.3 | 5 | 7 | > 32 | > 32 | > 100 |  |  |
| CC(=O)Nc1cc(C(=O)Nc2cc(C(=O)Nc3cc(C(=O)NCCCN(C)C)n(CCC(C)C)c3)n(C)c2)n(C)c1 | >32 |  | inactive | 22.8 | 3 | 6.5 | > 32 | > 32 | 54 |  |  |
| CC(C)CCc1sc(NC(=O)c2cc(NC(=O)c3cc(NC(=N)c4ccccc4)cn3C)cn2C)nc1C(=O)NCCCN(C)C | 4 (≈ 6.19 µM) | > 32 |  | 26.2 | 7 | 5.8 | > 32 | > 32 | 23 | 25 (≈ 38.7 µM) |  |
| CC(C)CCc1sc(NC(=O)c2cc(NC(=O)c3cc(NC(=N)N)cn3C)cn2C)nc1C(=O)NCCCN(C)C | 4 (≈ 6.84 µM) | 20 (≈ 34.2 µM) | inactive | 23.4 | 4 | 6.1 | > 32 | 16 (≈ 27.4 µM) | 15 |  |  |
